Reference: publication PMC3729215 (Bioorganic & medicinal chemistry, 2011)
Each block holds one compound with its values, some of them ahead of it.

What was measured:
[1] = target: T1, rTRPV1 (Rattus norvegicus, UniProt O35433); assay: [3H]RTX binding competition assay, rat TRPV1 expressed in CHO cells
Method in brief: (§1)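 Both binding and function were measured on rat TRPV1 heterologously expressed in CHO cells. Affinity came from competition with [3H]RTX. Antagonism came from a functional 45Ca2+ uptake assay. Values are mean ± SEM from 3 or more experiments.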

[2] = target: T1, rTRPV1; type: cell-based; details: rTRPV1/CHO
Method in brief: as §1

T1 sequence (O35433 whole entry): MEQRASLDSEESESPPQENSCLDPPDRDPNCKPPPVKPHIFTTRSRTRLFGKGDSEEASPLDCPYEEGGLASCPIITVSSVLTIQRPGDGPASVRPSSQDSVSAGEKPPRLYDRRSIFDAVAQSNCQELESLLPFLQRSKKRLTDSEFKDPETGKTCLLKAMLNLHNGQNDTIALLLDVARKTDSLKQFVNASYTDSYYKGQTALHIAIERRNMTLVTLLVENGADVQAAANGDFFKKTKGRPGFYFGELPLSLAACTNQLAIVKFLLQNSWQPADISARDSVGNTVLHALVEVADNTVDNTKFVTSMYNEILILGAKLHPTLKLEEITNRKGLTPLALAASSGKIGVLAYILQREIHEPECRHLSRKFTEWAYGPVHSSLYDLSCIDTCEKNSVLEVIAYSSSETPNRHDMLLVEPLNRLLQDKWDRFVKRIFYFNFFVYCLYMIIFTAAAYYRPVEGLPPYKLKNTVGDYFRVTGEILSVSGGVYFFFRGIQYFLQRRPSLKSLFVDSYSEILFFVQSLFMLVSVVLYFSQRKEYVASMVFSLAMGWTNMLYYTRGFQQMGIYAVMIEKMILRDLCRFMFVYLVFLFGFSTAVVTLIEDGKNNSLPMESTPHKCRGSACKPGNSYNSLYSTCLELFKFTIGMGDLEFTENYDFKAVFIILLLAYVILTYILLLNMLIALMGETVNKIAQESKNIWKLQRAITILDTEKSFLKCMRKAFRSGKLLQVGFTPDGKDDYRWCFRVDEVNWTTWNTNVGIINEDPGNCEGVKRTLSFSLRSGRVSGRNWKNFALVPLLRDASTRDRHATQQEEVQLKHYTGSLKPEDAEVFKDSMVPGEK

Compound: CC(C(=O)NCc1ccc(C(C)(C)C)cc1)c1ccc(NS(C)(=O)=O)c(Cl)c1 (stereo not shown) [compound 55, N-(4-tert-Butylbenzyl)-2-[3-chloro-4-(methylsulfonylamino)phenyl]propionamide]
fold reduction in potency as antagonist compared to 54 [2]: 4 fold

Compound: CC(C(=O)NCc1ccc(C(C)(C)C)cc1)c1ccc(NS(C)(=O)=O)c(Br)c1 (stereo not shown) [compound 56, N-(4-tert-Butylbenzyl)-2-[3-bromo-4-(methylsulfonylamino)phenyl]propionamide]
fold reduction in potency as antagonist compared to 54 [2]: 4 fold

Compound: CC(C(=O)NCc1ccc(C(C)(C)C)cc1)c1ccc(NS(C)(=O)=O)c(I)c1 (stereo not shown) [compound 57, N-(4-tert-Butylbenzyl)-2-[3-iodo-4-(methylsulfonylamino)phenyl]propionamide]
fold reduction in potency as antagonist compared to 54 [2]: 4 fold

Compound: CC(C(=O)NCc1ccc(C(C)(C)C)cc1)c1cc(F)c(NS(C)(=O)=O)c(F)c1 (stereo not shown) [compound 58, N-(4-tert-Butylbenzyl)-2-[3,5-difluoro-4-(methylsulfonylamino)phenyl]propionamide]
fold enhancement in binding affinity compared to 54 ([1]; rTRPV1/CHO): 2 fold

Compound: COc1cc(C(C)C(=O)NCc2ccc(C(C)(C)C)cc2)ccc1NS(C)(=O)=O (stereo not shown) [compound 71, N-(4-tert-Butylbenzyl)-2-[3-methoxy-4-(methylsulfonylamino)phenyl]propionamide]
fold reduced activity in binding affinity and antagonism ([1]; rTRPV1/CHO, binding and antagonism together, compared with 54): 10 to 30 fold

The next lines start with the values.

fold weaker activity compared with 54S ([1]; rTRPV1, binding and antagonism together): 30- to 40 fold
Compound: C[C@@H](C(=O)NCc1ccc(C(C)(C)C)cc1)c1ccc(NS(C)(=O)=O)c(F)c1 [54R, N-(4-tert-Butylbenzyl)-(2R)-2-[3-fluoro-4-(methylsulfonylamino)phenyl]propionamide]

fold enhancement in receptor activity compared to 54 ([1]; binding and antagonism together): ~2 fold
Compound: C[C@H](C(=O)NCc1ccc(C(C)(C)C)cc1)c1ccc(NS(C)(=O)=O)c(F)c1 [54S, N-(4-tert-Butylbenzyl)-(2S)-2-[3-fluoro-4-(methylsulfonylamino)phenyl]propionamide]
